Assay outcomes as filed in PubChem.
core dimer inh: blocks dimerization of HCV core protein; inhibition, % at 5 µM; 0.33% of 300,000 active; TR-FRET GST/Flag-core106 dimerization, 1536-well;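 active means inhibition above the mean of all tested compounds plus 3 SD, set per screening campaign, cut at about 45% in these data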
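Assay system: GST-tagged and Flag-tagged HCV core protein residues 1-106 / Times: compound-protein-antibody incubation 4 h at 22.5 °C / Signal: time-resolved FRET, ex 340 nm, em 617 and 671 nm / Evaluation: % inhibition based on acceptor/donor emission ratio / Benchmarks: wells lacking GST-core106 and wells with excess unlabelled core106 / Repeats: singlicate, one well per compound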
IMP-1 inh: inhibitors of Pseudomonas aeruginosa IMP-1 metallo-beta-lactamase; purified IMP-1, nitrocefin hydrolysis, epi-absorbance fluorescence; inhibition, % at 5.6 µM; 0.45% of 290,000 active; AID 1556;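 active means inhibition above the mean plus 3 SD of all compounds in the same screening run, cut at about 4.5% in these data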
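Assay system: purified IMP-1; Quantity: IMP-1 0.2 nM before substrate addition; Medium: HEPES buffer pH 7.1 with ZnSO4 and Brij 35; Incubation: 15 min enzyme–compound preincubation, then 25 min nitrocefin reaction, 25 °C; Signal: fluorescence quenching readout, ex 480/em 530 nm; Controls: DMSO with and without IMP-1; Repeats: singlicate testing.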
SUMO HTRF inh: SUMOylation inhibition | AID 2006 | 0.36% of 290,000 active | inhibition, % at 35 µM | HTRF SUMOylation assay, SAE1/SAE2 + UBC9, in vitro | P63279; in the data active means inhibition above about 50%, passing the limit was not always enough
Target sequence (P63279 whole entry, looked up): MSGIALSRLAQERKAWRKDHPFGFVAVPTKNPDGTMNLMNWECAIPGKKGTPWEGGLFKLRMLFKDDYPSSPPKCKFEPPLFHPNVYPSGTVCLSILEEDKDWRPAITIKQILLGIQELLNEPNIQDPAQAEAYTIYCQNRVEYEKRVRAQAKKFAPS
VIM-2 inhibitor: blocks Pseudomonas aeruginosa VIM-2 metallo-beta-lactamase; purified VIM-2, nitrocefin hydrolysis, epi-absorbance fluorescence; inhibition, % at 5.6 µM; 0.89% of 290,000 active;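 active means inhibition above the mean of all tested compounds plus 3 SD, cutoff set per screening run, cut at about 7.5% in these data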;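 further: red hydrolysis product quenches plate fluorescence so inhibitors raise well fluorescence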
PHOSPHO1 inh: PHOSPHO1 (human) inhibition. Q8TCT1. recombinant PHOSPHO1, absorbance phosphatase assay. inhibition, % at 13.3 µM. 1.1% of 290,000 active; in the data active means inhibition above about 60%
Target sequence (Q8TCT1 whole entry, looked up): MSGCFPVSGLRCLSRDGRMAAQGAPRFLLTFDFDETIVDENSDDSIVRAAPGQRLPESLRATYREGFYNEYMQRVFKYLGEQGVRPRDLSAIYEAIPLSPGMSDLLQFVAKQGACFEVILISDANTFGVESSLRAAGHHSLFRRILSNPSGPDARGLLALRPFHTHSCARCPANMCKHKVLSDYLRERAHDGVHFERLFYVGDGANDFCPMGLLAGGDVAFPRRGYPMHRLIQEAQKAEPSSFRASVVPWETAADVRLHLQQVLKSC
NS3 helicase inh: HCV NS3 helicase inhibition; NS3 helicase DNA unwinding, Cy5 molecular beacon fluorescence; inhibition, % at 10.9 µM; 0.56% of 290,000 active; AID 1800;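 active means inhibition above the mean of all tested compounds plus 3 SD, set per campaign, cut at about 35% in these data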
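Measured by: Cy5 fluorescence, 0 and 60 min reads / Assay system: NS3 helicase fragment of HCV / Control set: low DMSO, high thioflavine S at 110 µM / Times: 1 h reaction at 25 °C, ATP-initiated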
Hits are given with their value; . = inactive; / = not tested or not shown. The list is not random: actives were taken first. Their share in the collection is about 3.1%.

SMILES	core dimer inh	IMP-1 inh	SUMO HTRF inh	VIM-2 inhibitor	PHOSPHO1 inh	NS3 helicase inh
COc1cc(C(=O)CSc2nnc(-c3ccc(O)cc3)n2CC2CCCO2)ccc1NC(C)=O (stereo unspecified)	.	.	.	.	79.2	.
Cc1ccnc(NC(=O)CCc2c(C)nc3ncnn3c2C)c1	.	.	.	.	64	.
COc1cc2c(cc1NC(=S)NC(=O)/C=C/c1ccco1)oc1ccccc12	.	.	52.3	.	.	.
Nc1c(/C=C2/C=CC(=O)C(O)=C2)c(=O)nc2sc(CC(=O)N3CCCCC3)nn12	.	.	.	11.3	.	.
COc1cccc(-c2cc(C(F)(F)F)nc(-n3cc(C)cn3)n2)c1	.	.	.	.	.	.
COc1ccc(NC(=O)CN2C(=O)COc3ccc(S(=O)(=O)N4CCCCCC4)cc32)cc1	.	.	.	.	64	.
O=S(=O)(c1ccc(N2CCC(c3ccc(Cl)cc3)=N2)cc1)N(CCO)CCO	.	.	.	.	.	.
Cc1nc2ccccc2c2oc(C(=O)N3CCC(C)CC3)cc12	.	.	.	10.9	.	.
CCOc1cc(/C=C(\C#N)C(=O)Nc2cccc(C(=O)O)c2)ccc1OCc1ccc(Br)cc1	.	.	61.5	.	.	.
O=C(Cn1c(=O)n(Cc2ccco2)c(=O)c2c3c(sc21)CCCCC3)c1ccccc1	72	.	.	.	.	.
COC(=O)[C@@H](c1ccccc1)N(C)S(=O)(=O)c1cccc(S(=O)(=O)N(C)[C@@H](C(=O)OC)c2ccccc2)c1	.	.	.	.	.	.
CC1C(=O)N2CCCc3cc(S(=O)(=O)NCc4ccccc4Cl)cc1c32 (stereo unspecified)	.	.	/	.	.	.
COCC(=O)OCC(=O)N1N=C(c2ccc(Cl)cc2)CC1c1ccco1 (stereo unspecified)	.	.	.	9.9	.	.
COc1ccc(CNc2nc3ccccc3n2C)c(OC)c1	.	.	.	.	.	.
NCCCn1c(C(=O)c2cc(Cl)c(N)c(Cl)c2)c2ccccc2[n+]1[O-]	.	/	/	/	/	/
O=C(O)CCS(=O)(=O)c1cccc2cccnc12	.	.	.	.	.	.
Cc1ccc(/C=N/c2sc3c(c2C#N)CCCCC3)o1	.	.	.	.	61.0	.
CCn1nc(C)cc1C(=O)N1CCCC(N2CCN(Cc3ccc4c(c3)OCO4)CC2)C1 (stereo unspecified)	.	.	.	.	.	.
CCOC(=O)CSc1nc2c(c(=O)[nH]c(=O)n2C)n1CCc1ccccc1	.	.	.	.	.	.
CCn1c(SCC(=O)N(C(C)C)C(C)C)nnc1-c1cc2ccccc2cc1O	.	.	.	12	.	.
COc1ccc(N2CC(C(=O)NCCCN3CCOCC3)CC2=O)cc1 (stereo unspecified)	.	.	.	.	60	.
O=C(CSc1nc2ccccc2[nH]1)NCCN1CCCCC1	.	.	.	.	65	.
CCCCC(O)(CCCC)C(=O)NN(C(=O)c1cccnc1Cl)c1ccccc1	.	.	.	.	.	.
COc1ccc(C)cc1NS(=O)(=O)c1ccc2c(c1)N(C)CCO2	.	.	.	.	.	.
Cc1c(C(=O)Nc2ccc(S(N)(=O)=O)cc2)oc2ccc(Cl)cc12	.	.	.	.	.	.
SMILES	core dimer inh	IMP-1 inh	SUMO HTRF inh	VIM-2 inhibitor	PHOSPHO1 inh	NS3 helicase inh
Cc1ccc(C)c(-n2c(SCC(=O)NC(C(=O)O)C(C)C)nnc2-c2cccc(Cl)c2)c1 (stereo unspecified)	.	.	.	.	.	.
Clc1cccc(CSc2nnc(-c3cccnc3)n2Cc2ccco2)c1	.	.	.	.	.	.
COc1ccc(NC(=O)CN2CCN(C(=S)NC3CCCC3)CC2)cc1	.	.	.	.	.	.
Nc1ccc2c(c1)OC1(CCCC1)O2	.	.	.	.	.	.
CSc1sc2ccccc2[n+]1CCCS(=O)(=O)[O-]	.	.	.	.	88.7	.
S=c1[nH]nc(Nc2ccc(Cl)cc2)s1	.	.	.	.	85.9	.
Cc1ccc(NC(=S)NNC(=O)c2ccccc2OC(F)F)cc1	.	.	.	.	86	.
CCC(=O)OCCNc1cc(Sc2nc3ccccc3s2)c2nonc2c1[N+](=O)[O-]	.	.	.	.	88	.
CC(NC(=S)NCc1ccccc1)C12CC3CC(CC(C3)C1)C2 (stereo unspecified)	.	.	.	.	.	.
COc1ccc(C2(CNC(=O)Cc3ccccc3)CCCC2)cc1OC	.	.	.	.	65	.
Cc1cc(CN(C)C(=O)c2cc(COc3ccc(F)cc3Cl)on2)n[nH]1	.	.	.	.	60	.
CCC1=NN2C(=N)/C(=C\c3ccc(OCCOc4ccc(NC(C)=O)cc4)c(OC)c3)C(=O)N=C2S1	.	.	.	10.2	.	.
CCc1noc(C)c1C(=O)Nc1cc(S(=O)(=O)N2CCOCC2)ccc1OC(C)C	.	/	/	/	/	/
C#CCOc1ccccc1C(N)=O	.	.	.	.	.	.
Nc1c(C(=O)c2ccccc2)sc2nsc(SCCN3CCCC3)c12	.	.	.	8.3	.	.
O=C(O)CCC(=O)c1ccc2c(c1)OCCO2	.	.	.	.	.	.
CCn1c(=O)c2cc(C(=O)NCCC(C)C)sc2c2ccccc21	.	.	.	.	.	.
Cc1cc(C)c(C#N)c(Oc2ccccc2Br)n1	.	.	.	.	.	.
COc1ccc(/C=C(/NC(=O)c2ccccc2)C(=O)N2CCOCC2)cc1OC	.	.	.	.	.	.
CC(C)N(C(=O)c1ccc(C(=O)Nc2ccc([N+](=O)[O-])cc2)cc1)C(C)C	.	5.6	.	.	.	.
CC1CCCC(C)N1CCCNC(=O)c1csc2c1CCCCC2 (stereo unspecified)	.	.	.	.	.	.
CCOC(=O)c1nn(-c2ccc3c(c2)CCN3C(C)=O)cc1O	.	.	52.5	.	.	.
CCOc1ccc(Nc2ccnc3cc(Cl)ccc23)cc1	.	.	.	.	.	.
CCOC(=O)CSc1nc2c(c(=O)[nH]c(=O)n2C)n1C/C=C(/C)Cl	.	.	.	.	81	.
O=C1S/C(=C\c2cccs2)C(=O)N1c1ccc(O)cc1	.	.	.	.	.	.
COc1ccc(C(=O)NNc2ccccc2)cc1OC	.	.	.	.	76.8	.
O=C1NC(=S)N/C1=C/c1cccc([N+](=O)[O-])c1O	.	.	.	.	.	.
CCn1c(=O)c2cc(C(=O)NCCCOC)sc2c2ccccc21	.	.	.	9.0	.	.
